From article PMC5339005 (International Journal of Nanomedicine, 2017)
Counter-ions that a name gives are not always drawn. Square brackets hold non-standard residues; d marks the D form. Peptide text beside a SMILES is read from it. Sar = CNCC(=O)O

Columns and labels:
HCEpiC [1] = assay: Flow cytometry uptake mechanism with endocytic inhibitors, HCEpiC; format: cell-based, human; details: inhibitor pre-incubated 30 min, nanocomposites 4 h
Outline: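 HCEpiC were seeded at 10^5 cells/well in 12-well plates and grown 6 days, with medium refreshed every 2 days. FITC-labeled nanocomposites (2 μg/mL FITC) were then added for 4 h at 37°C. Cells were rinsed twice with cold DPBS, trypsinized, resuspended at 5×10^5–1×10^6 cells/mL and read by flow cytometry at 495/525 nm. Untreated cells served as control; n=3.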

ARPE-19 cells [2] = assay: Flow cytometry uptake mechanism with endocytic inhibitors, ARPE-19; format: cell-based; details: inhibitor pre-incubated 30 min, nanocomposites 4 h
Outline: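 ARPE-19 cells were seeded at 10^5 cells/well in 12-well plates and grown 5 days, with one medium change. FITC-labeled nanocomposites (4 μg/mL FITC) were then added for 4 h at 37°C in serum-free medium. Cells were rinsed with cold PBS, trypsinized and read by flow cytometry at 495/525 nm. Untreated cells served as control; n=3.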

HCEpiC and ARPE-19 cells = assay: Gly-Sar cell viability by MTT assay; format: cell-based; details: even at 10 mM; cells not stated at the place (Figure S6)
[3] = In vitro drug release, dynamic dialysis method; format: physicochemical; details: PBS pH 7.4, within 2 h
Outline: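 Free drug solution or drug-loaded nanosheet suspension (1 mL, 50 μg drug) was placed in a dialysis bag (MWCO 8–14 kDa) in PBS pH 7.4 at 35°C±0.5°C, shaken at 400 rpm. Samples of 0.5 mL were taken at 10–720 min, filtered through 0.22 μm and replaced with fresh PBS. Drug was quantified by HPLC.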

HCEpiC [4] = assay: Cellular uptake, inverted fluorescence microscope, HCEpiC; format: cell-based, human; details: 2 μg/mL FITC, 37°C, 1, 2 and 4 h
Outline: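 HCEpiC were grown in poly-L-lysine-coated flasks (2 μg/cm2) in serum-free corneal epithelial medium with growth supplement, under 5% CO2 at 37°C. They were seeded at 5×10^4 cells/well in 24-well plates and grown 6 days, with medium refreshed every 2 days. Cells were exposed for 1, 2 and 4 h at 37°C to FITC-labeled test nanocomposites, free FITC or polymer–FITC control solution, at 2 μg/mL FITC. They were washed three times with DPBS and imaged by inverted fluorescence microscopy.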

ARPE-19 cells [5] = assay: Cellular uptake, inverted fluorescence microscope, ARPE-19; format: cell-based; details: ARPE-19, 4 μg/mL FITC, 37°C, 1, 2 and 4 h
Outline: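 ARPE-19 cells were grown in DMEM/F-12 with 10% FBS under 5% CO2 at 37°C. They were seeded at 5×10^4 cells/well in 24-well plates and grown 2 days. Cells were exposed for 1, 2 and 4 h at 37°C to FITC-labeled test nanocomposites, free FITC or polymer–FITC control solution (3.8×10−4% or 0.008% w/v polymer), at 4 μg/mL FITC. They were washed three times with PBS and imaged by inverted fluorescence microscopy.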

Row | SMILES | Effect of inhibitor on cellular uptake of FITC-labeled nanocomposites vs control (HCEpiC [1]) | Effect of inhibitor on cellular uptake of FITC-labeled nanocomposites vs control (ARPE-19 cells [2]) | also measured
1 | CN(C)CCCN1c2ccccc2Sc2ccc(Cl)cc21 [chlorpromazine, chlorpromazine hydrochloride] | significantly decreased | significantly decreased | 
2 | CN(CC(=O)O)C(=O)CN [Gly-Sar] (H-Gly-[Sar]-OH) |  |  | Cytotoxicity (cell viability by MTT) (HCEpiC and ARPE-19 cells): no cytotoxicity
3 | O=C([O-])c1cc(=O)c2c3nc4ccccc4oc-3cc(=O)c2[nH]1.[Na+] [PRN solution, Pirenoxine sodium] |  |  | Cumulative release of PRN [3]: ~ 100%
4 | N=C(N)NC(=O)c1nc(Cl)c(N)nc1N [amiloride] | no effect | no effect | 
5 | C[C@@H]1[C@H](O)[C@@H](C)/C=C/C=C/CC/C=C/C=C/C=C/C=C/C(O[C@H]2O[C@H](C)[C@@H](O)[C@H](N)[C@@H]2O)CC2O[C@](O)(CC(O)C(O)CCC(O)CC(O)CC(O)CC(=O)O[C@H]1C)CC(O)C2C(=O)O (stereo partly shown) [Nystatin, nystatin] | no significant influence | no significant influence | 
6 | O=c1c(-c2ccc(O)cc2)coc2cc(O)cc(O)c12 [genistein] | no significant influence | no significant influence | 
7 | [N-]=[N+]=[N-].[Na+] [sodium azide] | decreased | decreased | 
8 | OC[C@H]1O[C@@](CO)(O[C@H]2O[C@H](CO)[C@@H](O)[C@H](O)[C@H]2O)[C@@H](O)[C@@H]1O [hypertonic sucrose, sucrose] | significantly decreased | significantly decreased | 
9 | O=C1OC2(c3ccc(O)cc3Oc3cc(O)ccc32)c2ccc(N=C=S)cc21 [free FITC, fluorescein isothiocyanate (FITC) isomer I] |  |  | Fluorescence of cells (cellular uptake) (HCEpiC [4]): negligible fluorescence; Fluorescence of cells (cellular uptake) (ARPE-19 cells [5]): negligible fluorescence
